{"source": "paper PMC3162150", "about": "(Cancer Chemotherapy and Pharmacology, 2011)", "key": {"[1]": {"conditions": "cited from earlier work"}, "[2]": {"assay_type": "in vivo, human", "conditions": "for AUC0–∞ ratio (90% CI), panobinostat + ketoconazole / panobinostat alone / C max ratio (90% CI), panobinostat + ketoconazole / panobinostat alone: geometric mean ratio; for CL/F: geometric mean"}, "[3]": {"tested_on": "human cytochrome P450 CYP3A4", "conditions": "in vitro; minor involvement of CYP2D6 and CYP2C19; no reference given; cited from earlier work"}, "[4]": {"assay_type": "in vivo, human", "procedure,_shortened": "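Patients took 20 mg of the oral test compound each Monday, Wednesday and Friday from day 15 (extension phase) until disease progression or withdrawal. Before that, in cycle 1, they had single 20 mg doses on day 1 and day 8; the day 8 dose followed a CYP3A inhibitor given at 400 mg once daily on days 5–9. Laboratory assessments were done weekly during the extension.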"}, "[5]": {"assay": "12-lead ECG monitoring during the core phase"}, "[6]": {"assay": "Adverse events and laboratory safety assessment", "assay_type": "in vivo, human"}, "[7]": {"conditions": "cited from earlier work", "remark": "listed apart in the source"}, "[8]": {"tested_on": "CYP3A", "assay": "Estimate of fraction of panobinostat cleared by CYP3A from AUC ratio", "assay_type": "in vivo, human"}, "[9]": {"conditions": "ref personal communication Margaret M Woo, Novartis"}, "[10]": {"conditions": "20 mg panobinostat, ketoconazole 400 mg"}, "[11]": {"conditions": "20 mg panobinostat, ketoconazole 400 mg, listed as panobinostat"}, "[12]": {"conditions": "period 1 (panobinostat only), N = 14"}, "[13]": {"conditions": "period 3 (concomitant panobinostat and ketoconazole), N = 14"}, "[14]": {"conditions": "extension phase, panobinostat 20 mg MWF, 13 patients"}, "[15]": {"conditions": "period 2 (ketoconazole only), N = 14"}}, "note": "Values joined by “and” are separate entries in the source; they are usually repeats but may differ in a detail not shown here. Identical values can stand only once. Like-named read-outs stand apart in the source and are kept apart here."}
{"smiles": "Cc1[nH]c2ccccc2c1CCNCc1ccc(/C=C/C(=O)NO)cc1", "note": "[Panobinostat]", "values": [{"measurement": "inter-individual variability in pharmacokinetics", "setting": "[1]; [9]", "result": 60, "unit": "%"}, {"measurement": "intra-individual variability in pharmacokinetics", "setting": "[1]; [9]", "result": 30, "unit": "%"}, {"measurement": "dose dependence of C max and AUC", "setting": "[1]; two dose-escalation trials, dose between 20 and <60 mg", "result": "increase linearly with the dose"}, {"measurement": "change in T max or half-life in the presence of ketoconazole", "setting": "[2]; [10]", "result": "No substantial change"}, {"measurement": "residual panobinostat in plasma prior to the day 8 dose", "setting": "[2]; after 20 mg dose on day 1, LLOQ 0.5 ng/ml", "result": "No residual panobinostat was detectable"}, {"measurement": "AUC0–∞ ratio (90% CI), panobinostat + ketoconazole / panobinostat alone", "setting": "[2]; [10]", "result": "1.8 (1.5–2.2)"}, {"measurement": "C max ratio (90% CI), panobinostat + ketoconazole / panobinostat alone", "setting": "[2]; [10]", "result": "1.6 (1.2–2.2)"}, {"measurement": "AUC0–∞ ratio (90% CI), panobinostat + ketoconazole / panobinostat alone", "setting": "[2]; [11]", "result": 1.8}, {"measurement": "C max ratio (90% CI), panobinostat + ketoconazole / panobinostat alone", "setting": "[2]; [11]", "result": 1.6}, {"measurement": "Tmax", "setting": "[2]; human, plasma, oral, 20 mg", "result": 1, "unit": "h"}, {"measurement": "half-life", "setting": "[2]; human, plasma, oral, 20 mg", "result": 14, "unit": "h"}, {"measurement": "AUC(0-inf)", "setting": "[2]; human, plasma, po, 20 mg", "result": 133, "unit": "ng·h/mL"}, {"measurement": "Cmax", "setting": "[2]; human, plasma, po, 20 mg", "result": 18.5, "unit": "ng/mL"}, {"measurement": "T max difference, panobinostat + ketoconazole vs panobinostat alone", "setting": "[2]; median (minimum and maximum difference)", "result": "0.0 (−2.5 to 3.0) h"}, {"measurement": "CL/F", "setting": "[2]; panobinostat 20 mg + ketoconazole 400 mg", "result": 90.6, "unit": "L/h"}, {"measurement": "CL/F", "setting": "[2]; panobinostat 20 mg alone", "result": 150.3, "unit": "L/h"}, {"measurement": "share of oxidative metabolism mediated by CYP3A4", "setting": "[3]", "result": "70–98%"}, {"measurement": "Fractional excretion of phosphate", "setting": "[4]; Subj nr 00005, day 54, extension phase", "result": "5.3 (day 54) %"}, {"measurement": "Fractional excretion of phosphate", "setting": "[4]; Subj nr 00005, day 61, extension phase", "result": "3.2 (day 61) %"}, {"measurement": "Fractional excretion of phosphate", "setting": "[4]; Subj nr 00007, day 70, extension phase", "result": "19.4 (day 70) %"}, {"measurement": "Fractional excretion of phosphate", "setting": "[4]; Subj nr 00007, day 77, extension phase", "result": "19.0 (day 77) %"}, {"measurement": "Fractional excretion of phosphate", "setting": "[4]; Subj nr 00010, day 36, extension phase", "result": "2.7 (day 36) %"}, {"measurement": "Fractional excretion of phosphate", "setting": "[4]; Subj nr 00010, day 43, extension phase", "result": "8.9 (day 43) %"}, {"measurement": "mean QTc increase at any moment compared with baseline", "setting": "[5]; core phase (15 days; panobinostat 20 mg days 1 and 8, ketoconazole days 5–9)", "result": "below 5%"}, {"measurement": "increases in QTc ≥ 60 ms compared with baseline", "setting": "[5]; core phase, all three periods", "result": "No increases"}, {"measurement": "Ectopic activity", "setting": "[5]; [12]", "result": "2 (14%) patients (%)"}, {"measurement": "New QTcB >450 ms", "setting": "[5]; [12]", "result": "3 (21%) patients (%)"}, {"measurement": "QTcB increase >60 ms", "setting": "[5]; [12]", "result": "0 patients (%)"}, {"measurement": "ST segment depression", "setting": "[5]; [12]", "result": "0 patients (%)"}, {"measurement": "Sinus bradycardia", "setting": "[5]; [12]", "result": "0 patients (%)"}, {"measurement": "Sinus tachycardia", "setting": "[5]; [12]", "result": "0 patients (%)"}, {"measurement": "T wave changes", "setting": "[5]; [12]", "result": "2 (14%) patients (%)"}, {"measurement": "patients with other transient ECG abnormalities", "setting": "[5]; [12]", "result": 21, "unit": "%"}, {"measurement": "Ectopic activity", "setting": "[5]; [13]", "result": "2 (14%) patients (%)"}, {"measurement": "New QTcB >450 ms", "setting": "[5]; [13]", "result": "2 (14%) patients (%)"}, {"measurement": "QTcB increase >60 ms", "setting": "[5]; [13]", "result": "0 patients (%)"}, {"measurement": "ST segment depression", "setting": "[5]; [13]", "result": "2 (14%) patients (%)"}, {"measurement": "Sinus bradycardia", "setting": "[5]; [13]", "result": "0 patients (%)"}, {"measurement": "Sinus tachycardia", "setting": "[5]; [13]", "result": "2 (14%) patients (%)"}, {"measurement": "T wave changes", "setting": "[5]; [13]", "result": "2 (14%) patients (%)"}, {"measurement": "patients with other transient ECG abnormalities", "setting": "[5]; [13]", "result": 43, "unit": "%"}, {"measurement": "adverse events categorized as grade 1", "setting": "[6]; core phase", "result": "42.9 % of all events"}, {"measurement": "adverse events categorized as grade 2", "setting": "[6]; core phase", "result": "35.7 % of all events"}, {"measurement": "anorexia, regardless of relationship to study drug", "setting": "[6]; core phase, N = 14", "result": 4, "unit": "patients"}, {"measurement": "diarrhea, regardless of relationship to study drug", "setting": "[6]; core phase, N = 14", "result": 5, "unit": "patients"}, {"measurement": "fatigue, regardless of relationship to study drug", "setting": "[6]; core phase, N = 14", "result": 2, "unit": "patients"}, {"measurement": "hypophosphatemia, regardless of relationship to study drug", "setting": "[6]; core phase, N = 14", "result": 3, "unit": "patients"}, {"measurement": "myalgia, regardless of relationship to study drug", "setting": "[6]; core phase, N = 14", "result": 3, "unit": "patients"}, {"measurement": "nausea, regardless of relationship to study drug", "setting": "[6]; core phase, N = 14", "result": 3, "unit": "patients"}, {"measurement": "vomiting, regardless of relationship to study drug", "setting": "[6]; core phase, N = 14", "result": 4, "unit": "patients"}, {"measurement": "asymptomatic hypophosphatemia of grade ≥ 2", "setting": "[6]; during the trial, nine out of fourteen patients", "result": 64, "unit": "%"}, {"measurement": "anorexia, regardless of relationship to study drug", "setting": "[6]; [14]", "result": 7, "unit": "patients"}, {"measurement": "diarrhea, regardless of relationship to study drug", "setting": "[6]; [14]", "result": 8, "unit": "patients"}, {"measurement": "fatigue, regardless of relationship to study drug", "setting": "[6]; [14]", "result": 7, "unit": "patients"}, {"measurement": "hypophosphatemia, regardless of relationship to study drug", "setting": "[6]; [14]", "result": 9, "unit": "patients"}, {"measurement": "vomiting, regardless of relationship to study drug", "setting": "[6]; [14]", "result": 8, "unit": "patients"}, {"measurement": "nausea, regardless of relationship to study drug", "setting": "[6]; extension phase, single-agent panobinostat 20 mg oral MWF, 13 patients", "result": 10, "unit": "patients"}, {"measurement": "neutropenia", "setting": "[6]; panobinostat administered for a prolonged period (extension phase)", "result": 2, "unit": "patients"}, {"measurement": "dose-limiting thrombocytopenia", "setting": "[7]; patients with Hodgkin's lymphoma, dose escalation, of 13 patients", "result": "four"}, {"measurement": "grade 3/4 thrombocytopenia", "setting": "[7]; patients with Hodgkin's lymphoma, dose escalation", "result": "10 out of 13"}, {"measurement": "contribution of CYP pathways to the overall metabolism", "setting": "[8]; from fmCYP3A estimate", "result": "< 50", "unit": "%"}, {"measurement": "fmCYP3A (fraction of panobinostat cleared by CYP3A)", "setting": "[8]; in vivo", "result": 0.4}]}
{"smiles": "CC(=O)N1CCN(c2ccc(OCC3COC(Cn4ccnc4)(c4ccc(Cl)cc4Cl)O3)cc2)CC1", "note": "(stereo not drawn) [ketoconazole, reference compound]", "values": [{"measurement": "Ectopic activity", "setting": "[5]; [15]", "result": "1 (7%) patients (%)"}, {"measurement": "New QTcB >450 ms", "setting": "[5]; [15]", "result": "2 (14%) patients (%)"}, {"measurement": "Sinus tachycardia", "setting": "[5]; [15]", "result": "0 patients (%)"}, {"measurement": "T wave changes", "setting": "[5]; [15]", "result": "1 (7%) patients (%)"}, {"measurement": "patients with other transient ECG abnormalities", "setting": "[5]; [15]", "result": 21, "unit": "%"}, {"measurement": "QTcB increase >30 ms", "setting": "[5]; period 2 (ketoconazole only, day 5 until day 8), N = 14", "result": "3 patients (%) and 3 (21%) patients (%)"}]}
{"smiles": "O=C(CCCCCCC(=O)Nc1ccccc1)NO", "note": "[vorinostat, reference compound]", "values": [{"measurement": "asymptomatic hypophosphatemia reported with single agent", "setting": "[7]; review of toxicities of HDAC inhibitors", "result": 5, "unit": "%"}]}
